Results pooled from the literature.
Compare with care: the assays were run in different laboratories.
ABL1 phosphorylated: Tyrosine-protein kinase ABL1, phosphorylated (ABL1, Homo sapiens, UniProt P00519)
ABL1 E255K phosphorylated: Tyrosine-protein kinase ABL1, phosphorylated (ABL1, Homo sapiens, UniProt P00519, E255K)
ABL1 F317L phosphorylated: Tyrosine-protein kinase ABL1, phosphorylated (ABL1, Homo sapiens, UniProt P00519, F317L)
ABL1 Y253F phosphorylated: Tyrosine-protein kinase ABL1, phosphorylated (ABL1, Homo sapiens, UniProt P00519, Y253F)
ABL1 T315I: Tyrosine-protein kinase ABL1 (ABL1, Homo sapiens, UniProt P00519, T315I)
ABL1 F317I non-phosphorylated: Tyrosine-protein kinase ABL1, non-phosphorylated (ABL1, Homo sapiens, UniProt P00519, F317I)
ABL1 Q252H phosphorylated: Tyrosine-protein kinase ABL1, phosphorylated (ABL1, Homo sapiens, UniProt P00519, Q252H)
ABL1 M351T phosphorylated: Tyrosine-protein kinase ABL1, phosphorylated (ABL1, Homo sapiens, UniProt P00519, M351T)
ABL1 T315I phosphorylated: Tyrosine-protein kinase ABL1, phosphorylated (ABL1, Homo sapiens, UniProt P00519, T315I)

CN(CCCC(F)(F)F)c1nccc(-c2cnn3ncccc23)n1
remaining binding (ABL1 phosphorylated; binding; 1 µM): 100%

O=C(NC[C@@H]1[C@H]2CN(C(=O)OCc3cc(C(F)(F)F)cc(C(F)(F)F)c3)C[C@@H]12)c1ccc2[nH]nnc2c1
remaining binding (ABL1 E255K phosphorylated; binding; competition with immobilised ligand; 1 µM): 92%

O=C(c1ccc(Nc2nccc(-c3cc4ccccc4s3)n2)cc1)N1CCC(N2CCCC2)CC1
remaining binding (ABL1 F317L phosphorylated; binding; competition with immobilised ligand; 1 µM): 100%

c1cncc(-c2cccc(Nc3nccc(NC4CCCCC4)n3)c2)c1
remaining binding (ABL1 Y253F phosphorylated; binding; competition with immobilised ligand; 10 µM): 12%

CCOCCn1cc(C(=O)Nc2ccc(-n3nc(-c4cccnc4)cc3C(F)(F)F)cn2)ccc1=O
remaining binding (ABL1 F317L phosphorylated; cell-free assay; competition with immobilised ligand; 1 µM): 79%

C[C@H]1CCN(c2nccc(-c3cnn4ncccc34)n2)C1
remaining binding (ABL1 T315I; binding; 1 µM): 82%

CN([C@@H]1CCc2c(CC(=O)O)c3ccccc3n2C1)S(=O)(=O)c1ccc(F)cc1
remaining binding (ABL1 F317L phosphorylated; cell-free assay; competition with immobilised ligand; 1 µM): 92%

COc1cnc(Nc2cccc(S(N)(=O)=O)c2)nc1N1CCN(c2ccccc2)CC1
remaining binding (ABL1 F317I non-phosphorylated; binding; competition with immobilised ligand; 1 µM): 94%

O=C(NCC1CCOCC1)c1n[nH]cc1NC(=O)c1c(F)cccc1F
remaining binding (Tyrosine-protein kinase ABL1, non-phosphorylated (ABL1, Homo sapiens, UniProt P00519, F317L); binding; competition with immobilised ligand; 1 µM): 88%

COc1ncc2cc3ccccc3nc2c1C#N
remaining binding (ABL1 F317I non-phosphorylated; cell-free assay; competition with immobilised ligand; 5 µM): 96%

CN(C)c1nccc(-c2cnc3ncccn23)n1
remaining binding (ABL1 phosphorylated; binding; 1 µM): 57%

O=C(NCc1ncc(C(F)(F)F)cc1Cl)c1ccc2c(c1)C1(CCS(=O)(=O)CC1)[C@H](C1CC1)N2S(=O)(=O)c1ccc(F)cc1
remaining binding (ABL1 Q252H phosphorylated; cell-free assay; competition with immobilised ligand; 1 µM): 70%

O=C(Nc1c[nH]nc1C(=O)NC1CCNCC1)c1cc(F)cc(F)c1
remaining binding (ABL1 Q252H phosphorylated; binding; competition with immobilised ligand; 1 µM): 99%

COc1cnc(Nc2cccc(S(N)(=O)=O)c2)nc1N1CCN(c2ccccc2)C(=O)C1
remaining binding (ABL1 Y253F phosphorylated; binding; competition with immobilised ligand; 1 µM): 82%

CN(C)c1ncc(F)c(-c2cnn3ncccc23)n1
remaining binding (Tyrosine-protein kinase ABL1, non-phosphorylated (ABL1, Homo sapiens, UniProt P00519); binding; competition with immobilised ligand; 1 µM): 89%

O=C(NCCCN1CCOCC1)c1ccc(Nc2ncc(Cl)c(-c3ccc(Cl)s3)n2)cc1
remaining binding (ABL1 Y253F phosphorylated; binding; competition with immobilised ligand; 1 µM): 38%

Nc1ncc2c(n1)-c1c([nH]c3ccc(C#CC4CC4)cc13)CCCC2
remaining binding (ABL1 M351T phosphorylated; binding; competition with immobilised ligand; 1 µM): 95%

C=CC(=O)N1CCC(C(=O)NCC(=O)N2CCN(c3nc(-c4cnc(N)nc4C(F)F)nc(N4CCOCC4)n3)CC2)CC1
remaining binding (ABL1 M351T phosphorylated; binding; competition with immobilised ligand; 1 µM): 99%

N[C@@H]1CCN(c2nccc(-c3cnn4ncccc34)n2)C1
remaining binding (ABL1 T315I; binding; 1 µM): 95%

C[C@@H](c1ccc(-n2cnc3c(N)ncnc32)cc1)N1CCc2nn(C)c(Cc3ccccc3)c2C1=O
remaining binding (ABL1 E255K phosphorylated; binding; competition with immobilised ligand; 0.1 µM): 70%

CCN1CCN(Cc2ccc(C(=O)Nc3ccc(C)c(Oc4ccc5c(c4)CC(=O)N5)c3)cc2C(F)(F)F)CC1
remaining binding (ABL1 M351T phosphorylated; binding; competition with immobilised ligand; 1 µM): 55%

CNC(=O)[C@@H]1CC[C@@H](n2c(-c3ccc4cnccc4c3)nc3ccc(C(=O)NCc4cccc(C(N)=O)c4)cc32)C1
remaining binding (ABL1 F317I non-phosphorylated; binding; competition with immobilised ligand; 1 µM): 100%

CNCc1ccccc1-c1csc([C@@H](C)Nc2nc(C)nc3cc(OC)c(OC)cc23)c1
remaining binding (ABL1 F317I non-phosphorylated; binding; competition with immobilised ligand; 1 µM): 100%

O=C(NCCCN1CCOCC1)c1ccc(Nc2nccc(-c3cc4ccccc4s3)n2)cc1
remaining binding (ABL1 T315I phosphorylated; binding; competition with immobilised ligand; 1 µM): 41%

Cc1cnn2ncc(-c3ccnc(N(C)C)n3)c2c1
remaining binding (Tyrosine-protein kinase ABL1 (ABL1, Homo sapiens, UniProt P00519, H396P); binding; 1 µM): 81%

CO[C@H]1CC[C@H](CNc2ccc(S(=O)(=O)NC(=O)c3ccc(N4CCN(CC5=C(c6ccc(Cl)cc6)CC(C)(C)CC5)CC4)cc3Oc3cnc4[nH]ccc4c3)cc2[N+](=O)[O-])CC1
remaining binding (ABL1 F317L phosphorylated; cell-free assay; competition with immobilised ligand; 1 µM): 83%

O=C(c1ccc(Nc2ncc(Cl)c(-c3ccc(Cl)s3)n2)cc1)N1CCC(N2CCCC2)CC1
remaining binding (ABL1 Y253F phosphorylated; binding; competition with immobilised ligand; 1 µM): 5%

O=C(O)[C@@H]1[C@@H](Cn2nnc3ccccc3c2=O)CC[C@H]1C(=O)c1ccc(OCCC2CCOCC2)cc1
remaining binding (Tyrosine-protein kinase ABL1, non-phosphorylated (ABL1, Homo sapiens, UniProt P00519, H396P); cell-free assay; competition with immobilised ligand; 1 µM): 97%

Cc1cnc(Nc2ccc(C(=O)N3CCC(N4CCCC4)CC3)cc2)nc1-c1cc2ccccc2s1
remaining binding (ABL1 E255K phosphorylated; binding; competition with immobilised ligand; 1 µM): 1.4%

Cc1c(C(=O)O)cc(-c2ccc(C3CCNCC3)cc2)c2ccc(-c3ccc(C(F)(F)F)cc3)cc12
remaining binding (Tyrosine-protein kinase ABL1, phosphorylated (ABL1, Homo sapiens, UniProt P00519, F317I); binding; 1 µM): 100%

O=C(c1ccc(Nc2ncc(Cl)c(-c3cc4ccccc4s3)n2)cc1)N1CCC(N2CCCC2)CC1
remaining binding (ABL1 T315I phosphorylated; binding; competition with immobilised ligand; 1 µM): 3.3%

CN(c1nccc(-c2cnn3ncccc23)n1)C1CC1
remaining binding (ABL1 phosphorylated; binding; 1 µM): 99%
